Screening data deposited in PubChem by Sanford-Burnham Center for Chemical Genomics.
hIAP act: human IAP activators, primary screen, biochemical, luminescence, uHTS | activation factor at 10 µM | purified human IAP, CDP-Star luminescence, 30 min; hits give high values; 1 = vehicle-only enzyme, 0 = enzyme-free background | 0.16% of 330,000 active;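 active = activation factor of the enzyme at least 2-fold when tested at 20 µM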
Target sequence (P09923 whole entry, looked up): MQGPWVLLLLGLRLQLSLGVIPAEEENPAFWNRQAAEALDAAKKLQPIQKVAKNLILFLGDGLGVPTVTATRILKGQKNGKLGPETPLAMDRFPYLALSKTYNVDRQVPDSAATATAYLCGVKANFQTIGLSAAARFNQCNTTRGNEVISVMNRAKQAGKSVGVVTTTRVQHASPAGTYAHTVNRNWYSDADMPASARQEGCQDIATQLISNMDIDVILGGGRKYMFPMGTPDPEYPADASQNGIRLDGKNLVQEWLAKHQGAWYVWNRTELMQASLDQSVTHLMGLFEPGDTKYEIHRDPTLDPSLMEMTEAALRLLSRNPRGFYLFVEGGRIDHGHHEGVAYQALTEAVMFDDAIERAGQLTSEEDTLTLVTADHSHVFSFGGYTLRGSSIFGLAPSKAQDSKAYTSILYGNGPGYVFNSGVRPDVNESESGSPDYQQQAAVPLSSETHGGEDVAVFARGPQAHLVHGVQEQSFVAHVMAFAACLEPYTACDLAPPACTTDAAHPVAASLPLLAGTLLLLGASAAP
mIAP inh: inhibitors of mouse IAP, primary screen, biochemical, luminescence, uHTS. 0.2% of 330,000 active. intestinal alkaline phosphatase [Mus musculus]. purified mouse IAP, CDP-Star luminescence, 30 min. inhibition, % at 10 µM;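 active = inhibition of at least 40% at 10 µM in the primary screen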;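 note: plate controls were DMSO with enzyme for no effect and no enzyme wells for full effect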
bIAP activator: bovine intestinal alkaline phosphatase activators, primary screen, biochemical, bovine IAP, CDP-star luminescence. purified bovine IAP, 30 min; hits give high values; fold of DMSO-control signal, blank-subtracted. activation factor at 20 µM. AID 1016, 2008. alkaline phosphatase, intestinal [Bos taurus]. 0.17% of 200,000 active;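 active = activation factor of 2 or more at 20 µM, a signal rise over negative controls twice the positive control's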
hIAP inh: human IAP inhibitors, primary screen, biochemical, luminescence, uHTS; Intestinal-type alkaline phosphatase (Homo sapiens), P09923; purified IAP, CDP-Star luminescence, 30 min; inhibition, % at 10 µM; 0.12% of 330,000 active; AID 2544, 2010;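 active = inhibition reaching a set limit with compound at 10 µM in the primary screen, cut at about 35% in these data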;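 note: plate controls were DMSO wells with enzyme for no effect and no-enzyme buffer wells for full effect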
mIAP act: activators of mouse IAP, primary screen, biochemical, luminescence, uHTS; muIAP, CDP-Star luminescence, 30 min; hits give high values; 1 = vehicle-only enzyme signal, 0 = enzyme-free wells; intestinal alkaline phosphatase [Mus musculus]; 0.24% of 330,000 active; AID 2805, 2010; activation factor at 10 µM;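 active = activation factor of at least 2 at 20 µM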
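also added = chemiluminescent substrate CDP-Star | test system = mouse IAP enzyme | signal = chemiluminescence readout | compound = DMSO-dissolved test compounds | incubation = 30 min at room temperature | benchmarks = DMSO wells, no-enzyme wells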
bIAP inhibitor: bovine intestinal alkaline phosphatase inhibitors, primary screen, selectivity assay for TNAP inhibitor project, biochemical, bovine IAP, CDP-star luminescence | purified bovine IAP, 30 min | alkaline phosphatase, intestinal [Bos taurus] | AID 1019, 2008 | inhibition, % at 20 µM | 190,000 tested, under 10 active;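 active = over 50% inhibition of intestinal alkaline phosphatase at 20 µM in the single-dose screen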
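Assay system – bovine IAP enzyme · Quantity – bovine IAP at 1/65,000,000 final dilution · Detection – CDP-star luminescence signal · Times – 30 min reaction at room temperature · Also added – CDP-star substrate at 30 µM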
mIAP inh conf: inhibitors of mouse IAP, confirmation, biochemical, luminescence, single concentration | shares compounds with mIAP inh | purified mouse IAP, CDP-Star luminescence, 30 min | inhibition, % at 10 µM | 4.7% of 11,000 active | AID 434971, 2010;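 active = inhibition of at least 40% at 10 µM in either of the two replicates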;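 note: plate controls were DMSO wells with enzyme for no effect and buffer wells lacking enzyme for full effect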
Numbers without * were called inactive; / = no result shown. Most compounds without a hit are left out; they make up all but 0.72% or so of the library.

SMILES	hIAP act	mIAP inh	bIAP activator	hIAP inh	mIAP act	bIAP inhibitor	mIAP inh conf
CCn1cc(CCCC(=O)NCc2ccc(OC)cc2)c2ccccc21	1	1	/	-4	0.99	/	/
CCOc1ccc(CN(C)C(=O)CNC(=O)c2sc3ccccc3c2Cl)cc1	1.1	-4	/	-9	1	/	/
C#CCOCCOCCOCCNc1nc(N2CCN(C(=O)CCCCCCCCCCNC(=O)[C@H](CCCCN)n3cc(C)nn3)CC2)nc(N2CCN(C(=O)CCCCCCCCCCNC(=O)[C@@H]([C@H](C)CC)n3cc(CCCCCN)nn3)CC2)n1	1.1	-196	/	-8	3*	/	-263
Fc1cccc2sc(Nc3nnc(-c4ccccc4)o3)nc12	1.2	27	1	-20	0.73	-5	37*
NS(=O)(=O)c1ccc(CNC(=O)/C=C/c2ccco2)cc1	0.98	46*	/	2	0.54	/	50*
COc1ccccc1CNC(=O)C1(NC(=O)Nc2ccc(C)cc2)CCCCC1	2.8*	-490	4.9*	-183	5.9*	-386	-244
CC(=O)c1ccc(C(=O)N2CCC(n3nccc3NC(=O)C3CC3)CC2)cc1	1.1	16	/	-11	0.84	/	/
Cc1cc(C)cc(OCC(=O)Nc2ccccc2N2CCCCC2)c1	0.97	8	1	3	0.92	0	/
CCOC(=O)CC(NC(=O)CCS(=O)(=O)c1ccc2c(c1)n(C)c(=O)c(=O)n2C)c1ccc(C)cc1 (stereo unspecified)	0.94	-4	/	6	1	/	/
CCCC[C@@H]1C=C(C(=O)O)[C@H](c2ccc(Br)cc2)N1S(=O)(=O)c1ccc(C)cc1	1	11	/	-4	0.89	/	/
COc1ccc(-c2csc(NC(=O)C3CSC4(C)CCC(=O)N34)n2)c(OC)c1 (stereo unspecified)	1.1	2	/	-10	0.98	/	/
Cc1oc(-c2ccc(Cl)cc2)cc1-c1nn2c(-c3ccoc3C)nnc2s1	0.89	41*	1	11	0.59	1	49*
COc1cccc(NC(=O)Nc2ccc3c(c2)CCC3)c1	1.5	-336	/	-52	4.4*	/	-190
Cc1nc2cc(-c3ccsc3-n3c(C)ccc3C)[nH]n2c(=O)c1Cl	0.91	63*	0.9	9	0.37	8	78*
COc1cccc(NC(=O)Nc2cc(C(=O)O)ccc2C)c1	0.96	-2	0.9	4	1	9	/
O=C(CNc1cccc2ccccc12)N/N=C/C=C/c1ccco1	0.9	61*	0.9	10	0.39	14	59*
Cc1cc(=O)n2[nH]c(-c3ccsc3-n3c(C)ccc3C)cc2n1	0.87	50*	/	13	0.5	/	59*
Cc1ccsc1C(=O)C1CCCN(Cc2cc(F)ccc2-n2cccn2)C1 (stereo unspecified)	0.95	-2	1.1	5	1	-7	/
COc1ccccc1NS(=O)(=O)c1cccc(NC(=O)NCCCl)c1	1.1	-8	/	-9	1.1	/	/
C[C@H](CO)N1C[C@H](C)[C@H](CN(C)Cc2ccccc2)Oc2c(NC(=O)Nc3ccc(F)cc3)cccc2C1=O	0.96	-70	/	4	1.7	/	/
Cc1c(Br)c(O)c(Br)c2sc(=O)oc12	1.1	59*	/	-9	0.41	/	65*
Cc1ccc(N2C(=O)/C(=C\c3ccco3)SC2=S)cc1	0.93	55*	0.9	7	0.45	6	65*
CCc1nn(CC(=O)NC2CCN(Cc3ccccc3)CC2)c(=O)c2cc3cc(F)ccc3n12	0.88	-1	/	12	1	/	/
CCOP(=O)(OCC)C(NC(=O)Nc1ccc(Cl)c(Cl)c1)C(N)=O (stereo unspecified)	0.93	-12	0.4	7	1.1	/	/
CCSC(=O)N(CC)CC(=O)Nc1c(CC)cccc1CC	1.1	-5	0.9	-8	1.1	10	/
SMILES	hIAP act	mIAP inh	bIAP activator	hIAP inh	mIAP act	bIAP inhibitor	mIAP inh conf
CSCC[C@H](NC(=O)C1CCN(S(=O)(=O)c2ccc(C)cc2C)CC1)c1nc2ccccc2[nH]1	1	-155	/	0	2.6*	/	-102
Cc1cc(O)c(N=Cc2cc3c(cc2[N+](=O)[O-])OCO3)cc1C	1.3	51*	/	-34	0.49	/	60*
CCCCN1C(=O)/C(=C/C=C2\N(C)c3ccccc3C2(C)C)SC1=S	0.77	51*	0.5	23	0.49	/	43*
CC1(C(=O)NNC(=O)c2ccc(=O)oc2)CC1Br (stereo unspecified)	1	77*	/	-2	0.23	/	71*
NS(=O)(=O)c1ccc(N=Nc2c(=O)[nH]n3c(=O)c4c([nH]c23)CCCC4)cc1	1.7	48*	0.5	-66	0.52	/	63*
COc1cccc(NC(=O)Nc2ccc(C(C)(C)C)cc2)c1	1.5	-335	1.1	-54	4.4*	-8	-118
C[C@H](CO)N1C[C@H](C)[C@@H](CN(C)S(=O)(=O)c2ccc(F)cc2)Oc2ccc(NC(=O)NC3CCCCC3)cc2C1=O	1.3	-317	/	-27	4.2*	/	-120
Cc1nn(C2CCS(=O)(=O)C2)c2nc(C3CC3)cc(C(=O)Nc3cccc(C#N)c3)c12 (stereo unspecified)	1.2	4	/	-15	0.96	/	/
NC(=S)N/N=C/c1ccccc1O	1.6	3	/	-65	0.97	/	/
COc1ccc(CCC(=O)NCCS(=O)(=O)N2CCN(c3ccc(F)cc3)CC2)cc1	1.2	-3	/	-24	1	/	/
Cc1ccc(C(=O)Nc2nc(-c3ccco3)c(-c3ccco3)s2)o1	1.1	64*	/	-13	0.36	/	68*
Cn1c(=O)c2c(ncn2CC(=O)OCC(=O)Nc2cc(Cl)ccc2C#N)n(C)c1=O	0.94	-4	/	6	1	/	/
CC(NC(=O)Nc1ccc(Cl)cc1)c1ccc2c(c1)OCO2 (stereo unspecified)	1.1	-184	/	-14	2.8*	/	-153
O=C(NC1CCSc2ccccc21)c1cccc(OC(F)F)c1 (stereo unspecified)	1.1	3	/	-10	0.97	/	/
Cc1ccc(-c2cc(C(=O)N/N=C/c3cccnc3)n[nH]2)o1	1.2	9	1	-23	0.91	0	/
